# From PMC3062473 (ChemMedChem, 2010)
# Legend:
# Caspase 6 = biological target: T1, Caspase 6 (Homo sapiens, UniProt P55212); assay: Reaction Biology caspase panel; assay type: biochemical
# T1 sequence (P55212 24-179 limits assumed): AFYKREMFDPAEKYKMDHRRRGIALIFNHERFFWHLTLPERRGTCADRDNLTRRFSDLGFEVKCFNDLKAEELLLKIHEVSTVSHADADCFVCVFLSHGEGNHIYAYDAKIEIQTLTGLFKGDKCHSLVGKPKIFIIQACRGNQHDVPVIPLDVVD
# T1 sequence (P55212 194-293 limits assumed): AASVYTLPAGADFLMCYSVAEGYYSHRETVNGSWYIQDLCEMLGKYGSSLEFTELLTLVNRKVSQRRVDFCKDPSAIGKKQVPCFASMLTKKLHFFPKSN
# Caspase 7 = biological target: T2, Caspase 7 (Homo sapiens, UniProt P55210); assay: Reaction Biology caspase panel; assay type: biochemical
# T2 sequence (P55210 24-198 limits assumed): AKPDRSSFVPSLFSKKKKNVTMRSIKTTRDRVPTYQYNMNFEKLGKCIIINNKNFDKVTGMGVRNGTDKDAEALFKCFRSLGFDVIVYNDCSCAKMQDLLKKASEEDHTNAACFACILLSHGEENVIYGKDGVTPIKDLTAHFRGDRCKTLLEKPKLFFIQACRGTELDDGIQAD
# T2 sequence (P55210 207-303 limits assumed): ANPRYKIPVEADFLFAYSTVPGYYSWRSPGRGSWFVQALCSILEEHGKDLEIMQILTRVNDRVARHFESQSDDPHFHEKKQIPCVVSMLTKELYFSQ
# [1] = Aqueous degradation study by LCMS over 96 hours; assay type: physicochemical; settings: for aqueous stability (in words): up to 96 hours
# [2] = Bi-directional Caco-2 permeability; assay type: in vitro ADME; settings: human
# Outline: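 Contract-lab bidirectional Caco-2 permeability. Run as three separate experiments, each with two separate internal control groups.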
# [3] = Plasma protein binding, equilibrium dialysis in 100% plasma; assay type: in vitro ADME, human; settings: human, plasma (100%)
# Microsomal stability = assay type: in vitro ADME, human; settings: for microsomal CLint / half-life: human, liver microsomes; for half-life: Microsomal Stability t1/2, human liver microsomes
# Outline: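 Human microsomal stability, profiled by a contract lab alongside internal control compounds. Includes minus-NADPH and minus-compound control incubations.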
# Pgp = Pgp (Homo sapiens, UniProt P08183); assay: Caco-2 permeability in the presence of verapamil; assay type: in vitro ADME; settings: Caco-2 control experiment with verapamil
# caspase 1 [4] = biological target: T3, caspase 1 (Homo sapiens, UniProt P29466); assay: Caspase 1 fluorescence assay, Ac-LEHD-AMC substrate, 2 nM enzyme; assay type: biochemical
# T3 sequence (P29466 120-297 limits assumed): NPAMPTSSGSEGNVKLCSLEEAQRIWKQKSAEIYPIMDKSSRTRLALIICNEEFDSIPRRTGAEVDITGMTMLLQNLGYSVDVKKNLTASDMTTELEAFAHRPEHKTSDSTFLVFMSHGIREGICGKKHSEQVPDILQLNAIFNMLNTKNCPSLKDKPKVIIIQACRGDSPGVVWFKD
# T3 sequence (P29466 317-404 limits assumed): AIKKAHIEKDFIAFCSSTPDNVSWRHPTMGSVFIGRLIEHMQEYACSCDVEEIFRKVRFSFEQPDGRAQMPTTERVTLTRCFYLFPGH
# Outline: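 Compound added from DMSO as a 12-point duplicate titration (0.65 pM to 57.5 μM) and preincubated 15 min at RT. Then 5 μM Ac-LEHD-AMC final was added and the initial rate followed 20 min at RT (ex 340/em 450 nm). Percent inhibition was taken against median uninhibited and uncatalyzed controls, with a four-parameter Hill fit.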
# caspase 1 [5] = biological target: T3, caspase 1; assay: Reaction Biology caspase panel; assay type: biochemical
# Caspase 3 = biological target: T4, Caspase 3 (Homo sapiens, UniProt P42574); assay: Reaction Biology caspase panel; assay type: biochemical
# T4 sequence (P42574 29-175 limits assumed): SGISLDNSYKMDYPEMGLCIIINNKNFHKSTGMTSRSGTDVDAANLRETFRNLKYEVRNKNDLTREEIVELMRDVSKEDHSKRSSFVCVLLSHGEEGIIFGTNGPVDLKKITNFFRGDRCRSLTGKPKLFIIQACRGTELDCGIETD
# T4 sequence (P42574 176-277 limits assumed): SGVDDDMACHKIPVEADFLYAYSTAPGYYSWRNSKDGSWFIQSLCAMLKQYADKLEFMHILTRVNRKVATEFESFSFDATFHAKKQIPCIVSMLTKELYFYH
# Caspase 4 = biological target: T5, Caspase 4 (Homo sapiens, UniProt P49662); assay: Reaction Biology caspase panel; assay type: biochemical
# T5 sequence (P49662 81-270 limits assumed): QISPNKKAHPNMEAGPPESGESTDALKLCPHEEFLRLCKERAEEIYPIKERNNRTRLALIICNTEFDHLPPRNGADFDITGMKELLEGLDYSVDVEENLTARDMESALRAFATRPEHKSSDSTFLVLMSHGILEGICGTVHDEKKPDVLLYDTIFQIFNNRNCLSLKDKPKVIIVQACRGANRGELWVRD
# T5 sequence (P49662 290-377 limits assumed): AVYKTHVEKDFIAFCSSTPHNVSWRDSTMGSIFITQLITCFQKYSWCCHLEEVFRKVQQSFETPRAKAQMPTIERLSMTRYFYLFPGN
# Caspase 5 = biological target: T6, Caspase 5 (Homo sapiens, UniProt P51878); assay: Reaction Biology caspase panel; assay type: biochemical
# T6 sequence (P51878 137-327 limits assumed): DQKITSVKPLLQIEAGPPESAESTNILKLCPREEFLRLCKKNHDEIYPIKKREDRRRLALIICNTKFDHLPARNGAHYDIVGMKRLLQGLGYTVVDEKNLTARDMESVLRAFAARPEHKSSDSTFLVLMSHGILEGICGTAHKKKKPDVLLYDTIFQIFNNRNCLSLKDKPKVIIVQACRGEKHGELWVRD
# T6 sequence (P51878 347-434 limits assumed): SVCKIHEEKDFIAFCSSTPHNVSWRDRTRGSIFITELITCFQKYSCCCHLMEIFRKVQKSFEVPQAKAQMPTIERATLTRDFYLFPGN
# Caspase 8 = Caspase 8 (Homo sapiens, UniProt Q14790); assay: Reaction Biology caspase panel; assay type: biochemical
# Caspase 9 = biological target: T7, Caspase 9 (Homo sapiens, UniProt P55211); assay: Reaction Biology caspase panel; assay type: biochemical
# T7 sequence (P55211 1-315 limits assumed): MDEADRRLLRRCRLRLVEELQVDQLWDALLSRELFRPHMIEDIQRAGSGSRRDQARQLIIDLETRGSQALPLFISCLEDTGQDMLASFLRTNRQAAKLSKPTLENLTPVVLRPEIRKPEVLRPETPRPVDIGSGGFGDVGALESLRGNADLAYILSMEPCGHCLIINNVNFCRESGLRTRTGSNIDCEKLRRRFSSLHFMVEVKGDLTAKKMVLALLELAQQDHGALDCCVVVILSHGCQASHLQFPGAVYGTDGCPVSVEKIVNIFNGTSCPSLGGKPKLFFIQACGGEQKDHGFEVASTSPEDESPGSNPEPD
# T7 sequence (P55211 331-416 limits assumed): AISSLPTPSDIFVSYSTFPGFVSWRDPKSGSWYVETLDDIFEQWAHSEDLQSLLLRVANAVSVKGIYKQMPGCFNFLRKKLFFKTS
# Caspase 10 = biological target: T8, Caspase 10 (Homo sapiens, UniProt Q92851); assay: Reaction Biology caspase panel; assay type: biochemical
# T8 sequence (Q92851 220-415 limits assumed): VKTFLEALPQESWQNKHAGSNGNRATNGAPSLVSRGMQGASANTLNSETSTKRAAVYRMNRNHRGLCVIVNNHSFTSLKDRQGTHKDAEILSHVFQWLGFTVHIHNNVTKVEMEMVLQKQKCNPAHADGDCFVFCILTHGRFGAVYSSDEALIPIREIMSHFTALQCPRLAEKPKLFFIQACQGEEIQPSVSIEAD
# T8 sequence (Q92851 416-521 limits assumed): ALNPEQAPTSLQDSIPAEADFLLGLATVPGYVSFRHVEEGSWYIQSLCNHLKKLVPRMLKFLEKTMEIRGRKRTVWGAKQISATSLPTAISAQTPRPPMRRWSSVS
# Caspase 14 = biological target: T9, Caspase 14 (Homo sapiens, UniProt P31944); assay: Reaction Biology caspase panel; assay type: biochemical
# T9 sequence (P31944 6-146 limits assumed): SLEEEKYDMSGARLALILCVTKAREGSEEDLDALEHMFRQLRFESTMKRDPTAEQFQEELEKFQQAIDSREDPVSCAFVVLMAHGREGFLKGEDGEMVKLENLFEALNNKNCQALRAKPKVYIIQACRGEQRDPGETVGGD
# T9 sequence (P31944 153-242 limits assumed): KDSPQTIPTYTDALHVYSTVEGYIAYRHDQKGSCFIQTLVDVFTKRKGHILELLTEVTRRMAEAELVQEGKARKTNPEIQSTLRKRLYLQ
# Chain of Caspase 8 (Q14790 217-374 limits assumed): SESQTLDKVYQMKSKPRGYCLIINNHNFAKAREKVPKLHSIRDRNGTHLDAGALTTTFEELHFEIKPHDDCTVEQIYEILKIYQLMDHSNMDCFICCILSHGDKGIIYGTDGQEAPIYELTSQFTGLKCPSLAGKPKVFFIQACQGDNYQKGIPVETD
# Chain of Caspase 8 (Q14790 385-479 limits assumed): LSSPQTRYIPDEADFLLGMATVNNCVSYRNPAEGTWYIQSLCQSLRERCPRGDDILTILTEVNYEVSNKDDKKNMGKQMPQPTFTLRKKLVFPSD
# Chain of Pgp (P08183 whole entry): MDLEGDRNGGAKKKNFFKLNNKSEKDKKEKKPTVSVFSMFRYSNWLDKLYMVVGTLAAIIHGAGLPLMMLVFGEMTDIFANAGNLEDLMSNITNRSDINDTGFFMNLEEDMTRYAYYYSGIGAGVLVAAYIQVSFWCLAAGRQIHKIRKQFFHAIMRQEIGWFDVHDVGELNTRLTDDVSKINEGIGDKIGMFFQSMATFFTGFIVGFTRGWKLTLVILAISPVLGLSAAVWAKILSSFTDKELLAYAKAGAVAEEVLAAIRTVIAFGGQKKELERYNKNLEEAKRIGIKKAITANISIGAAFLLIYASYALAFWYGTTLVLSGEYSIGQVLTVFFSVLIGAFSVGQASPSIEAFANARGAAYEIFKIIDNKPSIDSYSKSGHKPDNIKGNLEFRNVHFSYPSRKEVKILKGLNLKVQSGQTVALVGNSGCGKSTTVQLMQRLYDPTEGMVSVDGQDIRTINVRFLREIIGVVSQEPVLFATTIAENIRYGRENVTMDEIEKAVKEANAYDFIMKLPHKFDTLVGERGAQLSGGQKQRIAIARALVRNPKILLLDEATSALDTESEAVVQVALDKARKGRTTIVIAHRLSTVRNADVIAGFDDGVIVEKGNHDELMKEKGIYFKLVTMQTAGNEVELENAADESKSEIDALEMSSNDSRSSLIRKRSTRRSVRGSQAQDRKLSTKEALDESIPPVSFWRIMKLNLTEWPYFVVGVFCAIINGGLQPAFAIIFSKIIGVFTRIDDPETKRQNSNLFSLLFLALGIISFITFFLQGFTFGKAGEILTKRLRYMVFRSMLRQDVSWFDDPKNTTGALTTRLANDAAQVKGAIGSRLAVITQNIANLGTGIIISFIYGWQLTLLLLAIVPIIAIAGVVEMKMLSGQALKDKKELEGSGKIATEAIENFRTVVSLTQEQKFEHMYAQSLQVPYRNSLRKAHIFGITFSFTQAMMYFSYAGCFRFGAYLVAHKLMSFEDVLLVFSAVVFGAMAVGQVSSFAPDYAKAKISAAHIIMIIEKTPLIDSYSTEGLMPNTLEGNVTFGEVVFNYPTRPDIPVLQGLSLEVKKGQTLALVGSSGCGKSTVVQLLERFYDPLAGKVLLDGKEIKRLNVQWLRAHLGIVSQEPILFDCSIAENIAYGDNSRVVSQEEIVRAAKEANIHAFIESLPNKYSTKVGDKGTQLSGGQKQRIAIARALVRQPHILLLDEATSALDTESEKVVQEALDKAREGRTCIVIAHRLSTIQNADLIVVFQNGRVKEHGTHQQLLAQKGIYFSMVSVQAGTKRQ
SMILES,IC50 (Caspase 6) [nM],IC50 (Caspase 7) [nM],aqueous stability (in words) ([1]; neutral (pH 7)),Papp A→B [2] [×10⁻⁶ cm/s],Papp B→A [2] [×10⁻⁶ cm/s],fraction unbound [3],microsomal CLint (Microsomal stability) [µL/min/mg],substrate for Pgp efflux (Pgp),IC50 (caspase 1 [4]) [nM],IC50 (caspase 1 [5]) [nM],IC50 (Caspase 3) [nM],IC50 (Caspase 4) [nM],IC50 (Caspase 5) [nM],IC50 (Caspase 8) [nM],IC50 (Caspase 9) [nM],IC50 (Caspase 10) [nM],IC50 (Caspase 14) [nM],aqueous stability (in words) ([1]; acidic (pH 2)),half-life (Microsomal stability) [h],aqueous stability (in words) ([1]; basic (pH 8)),further results
"CCO[C@@H]1OC(=O)C[C@@H]1NC(=O)[C@@H]1CCCN1C(=O)[C@@H](NC(=O)c1ccc(N)c(Cl)c1)C(C)(C)C [Compound 1, reference compound]",–,–,moderate degradation,0.797,32.7,0.006,0.147,substrates for Pgp efflux,–,–,–,–,–,–,–,–,–,–,–,–,"degradation ([1]; pH 2, after 3.5 hours): 40%; compound decomposed ([1]; water (pH 7), after 48 hours): over 50%; Microsomal Stability t1/2 (Microsomal stability; human liver microsomes, listed as VX-765): 157.2 h"
"CCOC(=O)C[C@@H](C#N)NC(=O)[C@@H]1CCCN1C(=O)[C@@H](NC(=O)c1ccc(N)c(Cl)c1)C(C)(C)C [Compound 3, (S)-ethyl 3-((S)-1-((S)-2-(4-amino-3-chlorobenzamido)-3,3-dimethylbutanoyl)pyrrolidine-2-carboxamido)-3-cyanopropanoate]",> 10000,> 10000,exceptionally stable,0.445,9.59,0.071,27.4,substrates for Pgp efflux,145,43.4,> 10000,> 10000,1570,> 10000,1610,> 10000,> 10000,exceptionally stable,0.845,–,"degradation (in words) ([1]; basic (pH 8), after 22 hours): fully degraded; degradation in liver microsomes without NADPH (Microsomal stability; without NADPH as a cofactor): slight degree of degradation"
"CC(C)(C)[C@H](NC(=O)c1ccc(N)c(Cl)c1)C(=O)N1CCC[C@H]1C(=O)N[C@H](C#N)CC(=O)O [Compound 4, (S)-3-((S)-1-((S)-2-(4-amino-3-chlorobenzamido)-3,3-dimethylbutanoyl)pyrrolidine-2-carboxamido)-3-cyanopropanoic acid]",> 10000,> 10000,moderate to good,0.144,0.06,0.431,10.3,–,0.316,0.023,> 10000,13.8,3.6,25.2,2.17,89.7,801,moderate to good,2.23,exceedingly stable,"Ki (caspase 1 [4]): 0.4 nM; degradation ([1]; acidic (pH 2), after 72 hours): 50%; degradation ([1]; neutral (pH 7), after 72 hours): 50%"

# Now from value to compound, other results behind:
IC50 (Caspase 6) [nM],IC50 (Caspase 7) [nM],aqueous stability (in words) ([1]; neutral (pH 7)),Papp A→B [2] [×10⁻⁶ cm/s],Papp B→A [2] [×10⁻⁶ cm/s],fraction unbound [3],microsomal CLint (Microsomal stability) [µL/min/mg],substrate for Pgp efflux (Pgp),IC50 (caspase 1 [4]) [nM],IC50 (caspase 1 [5]) [nM],IC50 (Caspase 3) [nM],IC50 (Caspase 4) [nM],IC50 (Caspase 5) [nM],IC50 (Caspase 8) [nM],IC50 (Caspase 9) [nM],IC50 (Caspase 10) [nM],IC50 (Caspase 14) [nM],aqueous stability (in words) ([1]; acidic (pH 2)),half-life (Microsomal stability) [h],aqueous stability (in words) ([1]; basic (pH 8)),SMILES,further results
122,3.54,–,–,–,–,–,–,–,–,–,–,–,–,–,–,–,–,–,–,"CC(=O)N[C@@H](CC(=O)O)C(=O)N[C@@H](CCC(=O)O)C(=O)N[C@H](C(=O)N[C@H](C=O)CC(=O)O)C(C)C [Ac-DEVD-CHO, reference compound]",–
> 10000,> 10000,resistant to degradation,0.13,0.193,0.243,9.38,–,20.4,2.58,> 10000,1380,1300,> 10000,91.5,> 10000,> 10000,resistant to degradation,2.47,resistant to degradation,"CC(C)(C)[C@H](NC(=O)c1ccc(N)c(Cl)c1)C(=O)N1CCC[C@H]1C(=O)N[C@H](C#N)Cc1nnn[nH]1 [Compound 16, (S)-1-((S)-2-(4-amino-3-chlorobenzamido)-3,3-dimethylbutanoyl)-N-((S)-1-cyano-2-(1H-tetrazol-5-yl)ethyl)pyrrolidine-2-carboxamide]",–
